Consider 53 compounds from ChEMBL document CHEMBL3286205, “Optimization of diaryl amine derivatives as kinesin spindle protein inhibitors” (Bioorg Med Chem, 2014).

≈ marks a conversion by molar mass, not a printed value.

Data set [1] in a line: Thermodynamic solubility of the compound in 50% EtOH/1/15 M phosphate buffer at pH 7.4 after 48 hrs by HPLC analysis. The conditions noted are these: read-out: Therm_solubility. Format: physicochemical. An outline of the steps: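 Solid compound in 0.5 mL of 1/15 M phosphate buffer (pH 7.4) plus 0.5 mL EtOH was shaken 48 h at 25 °C and filtered. m-Cresol internal standard was added (0.05 mg/mL final), the sample diluted in DMF and analysed by HPLC-UV at 254 nm. Concentration came from the peak-area ratio against a calibration curve, corrected for dilution.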

A short description of data set [2]: Thermodynamic solubility of the compound in 1/15 M phosphate buffer at pH 7.4 after 48 hrs by HPLC analysis. To be noted: read-out: Therm_solubility. Format: physicochemical. An outline of the steps: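 Solid compound in 1.0 mL of 1/15 M phosphate buffer (pH 7.4) was shaken 48 h at 25 °C and filtered. m-Cresol internal standard was added (0.05 mg/mL final), the sample diluted in DMF and run on HPLC with UV at 254 nm. Concentration came from the sample/standard peak-area ratio against a calibration curve, corrected for dilution.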

Data set [3] concerns the target T1, Kinesin-like protein KIF11 (Homo sapiens, UniProt P52732).
T1 sequence (P52732 whole entry): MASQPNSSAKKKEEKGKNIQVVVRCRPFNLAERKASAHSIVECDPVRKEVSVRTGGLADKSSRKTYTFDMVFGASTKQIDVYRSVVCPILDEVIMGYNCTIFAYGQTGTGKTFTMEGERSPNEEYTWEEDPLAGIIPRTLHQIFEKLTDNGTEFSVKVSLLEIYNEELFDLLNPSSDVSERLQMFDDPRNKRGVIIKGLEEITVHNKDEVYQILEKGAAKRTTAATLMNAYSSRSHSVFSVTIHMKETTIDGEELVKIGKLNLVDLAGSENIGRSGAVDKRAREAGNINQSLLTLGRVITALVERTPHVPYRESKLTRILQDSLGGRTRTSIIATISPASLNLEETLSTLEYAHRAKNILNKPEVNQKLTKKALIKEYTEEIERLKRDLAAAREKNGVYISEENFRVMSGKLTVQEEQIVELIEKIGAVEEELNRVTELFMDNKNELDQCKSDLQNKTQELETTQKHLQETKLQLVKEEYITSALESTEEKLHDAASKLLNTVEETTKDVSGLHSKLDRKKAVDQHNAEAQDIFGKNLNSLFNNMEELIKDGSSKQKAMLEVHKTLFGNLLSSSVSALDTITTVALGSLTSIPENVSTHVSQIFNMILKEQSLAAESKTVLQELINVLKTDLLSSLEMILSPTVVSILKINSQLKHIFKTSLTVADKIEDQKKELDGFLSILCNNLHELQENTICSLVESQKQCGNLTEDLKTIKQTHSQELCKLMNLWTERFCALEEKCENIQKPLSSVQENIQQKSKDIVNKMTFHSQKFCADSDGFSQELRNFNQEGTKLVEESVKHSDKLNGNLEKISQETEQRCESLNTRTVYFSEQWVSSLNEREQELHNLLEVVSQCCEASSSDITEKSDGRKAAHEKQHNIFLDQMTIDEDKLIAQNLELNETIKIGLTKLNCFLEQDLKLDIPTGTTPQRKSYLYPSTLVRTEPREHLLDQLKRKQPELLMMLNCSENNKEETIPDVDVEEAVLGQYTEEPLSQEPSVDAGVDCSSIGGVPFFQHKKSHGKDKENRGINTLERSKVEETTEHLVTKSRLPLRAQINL
The data set is described as follows: Inhibition of C-terminal His-tagged KSP ATPase motor domain (unknown origin) expressed in bacteria incubated for 30 mins prior to ATP addition measured after 15 mins by luminescence assay.

The nature of data set [4]: Retention time of the compound by HPLC analysis. Format: physicochemical. In short, it runs like this:
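Reverse-phase C18 HPLC (4.6 × 250 mm), eluted with a linear 30–70% MeCN gradient over 40 min in 0.1% TFA.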

A further data set relates to A549. The data set is described as follows: Antiproliferative activity against human A549 cells assessed as growth inhibition after 72 hrs by MTS assay. Format: functional, cell-based. To be noted: A549, 72 h. An outline of the steps:
(§1)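 Media with 10% FBS at 37 °C, 5% CO2: A549 in DMEM (500 cells/well), HCT-116 in McCoy's 5A and MCF-7 in EMEM (5000 cells/well each). Cells settled 6 h, then got graded compound concentrations (0.1% final DMSO) for 72 h. After washing into phenol-red-free medium (1 h), MTS was added for 40 min and A490 read. IC50 came from mean inhibition rates of ≥3 experiments.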
(Formazan colour is commonly taken as a measure of viable cells.)

In another data set the test system is HCT-116. Put plainly: Antiproliferative activity against human HCT116 cells assessed as growth inhibition after 72 hrs by MTS assay. To be noted: HCT-116, 72 h. Format: functional, cell-based. An outline of the steps: as §1
In another data set the test system is MCF7. Put plainly: Antiproliferative activity against human MCF7 cells assessed as growth inhibition after 72 hrs by MTS assay. The data set is classed as functional, cell-based. The conditions noted are these: MCF7, 72 h. An outline of the steps: as §1

Turning to `FC(F)(F)c1ccc2c(c1)[nH]c1ccccc12`, the solubility thermodynamic at 48 h in data set [1] is 424 µg/mL (≈ 1800 µM); in data set [2], under 1 µg/mL. For `FC(F)(F)c1ccc2c(c1)[nH]c1cnccc12`, in that order: 472 µg/mL (≈ 2000 µM) and under 1 µg/mL. In the same order, the values of `FC(F)(F)c1ccc2c(c1)[nH]c1ccncc12` are 1760 µg/mL (≈ 7450 µM) and 3.16 µg/mL (≈ 13.4 µM). For the compound `FC(F)(F)c1cccc(Nc2cccnc2)c1`, in data set [3], the half-inhibitory concentration (IC50) was found to be 7 µM. Moreover, the solubility thermodynamic at 48 h in data set [1] is 14300 µg/mL (≈ 60000 µM); in data set [2], 10.8 µg/mL (≈ 45.3 µM). For `FC(F)(F)c1cccc(Nc2ccncc2)c1`, in that order: over 6.3 µM, 24000 µg/mL (≈ 101000 µM) and 264 µg/mL (≈ 1110 µM). Turning to `Nc1ccc2c(c1)[nH]c1cc(C(F)(F)F)ccc12`, in data set [3], half-maximal inhibition (IC50) required 0.27 µM.

Take `CC(=O)Nc1ccc2c(c1)[nH]c1cc(C(F)(F)F)ccc12`: it took 0.085 µM to reach half-maximal inhibition in data set [3] (IC50). Same read-out and setting: the figure for `O=[N+]([O-])c1ccc2[nH]c3cc(C(F)(F)F)ccc3c2c1` is 0.043 µM; for `Nc1ccc2[nH]c3cc(C(F)(F)F)ccc3c2c1` it is 0.55 µM. On the same count and under the same terms, the result for `O=[N+]([O-])c1cccc(Nc2cccc(C(F)(F)F)c2)c1` reads over 6.3 µM; that for `Nc1cccc(Nc2cccc(C(F)(F)F)c2)c1`, over 6.3 µM; that for `NC(=O)Nc1cccc(Nc2cccc(C(F)(F)F)c2)c1`, over 6.3 µM. The same measure, in the same setting: the figure for `O=[N+]([O-])c1ccc(Nc2cccc(C(F)(F)F)c2)cc1` is 3.2 µM; for `Nc1ccc(Nc2cccc(C(F)(F)F)c2)cc1` it is over 6.3 µM. As for `NC(=O)Nc1ccc(Nc2cccc(C(F)(F)F)c2)cc1`, the IC50 in data set [3] amounted to 0.39 µM. `O=C1CCc2cc(Nc3cccc(C(F)(F)F)c3)ccc2N1`: the IC50 in data set [3] amounted to 0.045 µM; in the data set with A549, 4.2 µM; in the data set on HCT-116, 8.9 µM; in the data set on MCF7, 11 µM. In addition, the values for the solubility thermodynamic at 48 h in data set [1] and in data set [2] were 1800 µg/mL (≈ 5880 µM) and under 1 µg/mL, respectively. In data set [4], this compound returned a Retention_time of 24.4 min. For `O=C1CCc2cc(Oc3cccc(C(F)(F)F)c3)ccc2N1`, the IC50 in data set [3] worked out at 2 µM. With `O=C1CCc2cc(Sc3cccc(C(F)(F)F)c3)ccc2N1`, the IC50 in data set [3] was over 6.3 µM. The same measure, in the same setting: the result for `O=C1CCc2cc(Nc3ccc(C(F)(F)F)cc3)ccc2N1` reads 0.33 µM. In data set [3], `O=C1CCc2cc(Oc3ccc(C(F)(F)F)cc3)ccc2N1` gave an IC50 of over 6.3 µM.

In data set [3], `O=C1CCc2cc(Sc3ccc(C(F)(F)F)cc3)ccc2N1` displayed an IC50 of over 6.3 µM. With `O=C1CCc2cc(Nc3ccccc3C(F)(F)F)ccc2N1`, in data set [3], the half-maximal inhibitory concentration (IC50) is over 6.3 µM. The same measure, in the same setting: the figure for `O=C1CCc2cc(Nc3ccccc3)ccc2N1` is over 6.3 µM; for `CCc1cccc(Nc2ccc3c(c2)CCC(=O)N3)c1` it is 0.81 µM; for `CC(C)c1cccc(Nc2ccc3c(c2)CCC(=O)N3)c1` it is 0.43 µM.

In data set [3], `CC(C)(C)c1cccc(Nc2ccc3c(c2)CCC(=O)N3)c1` had an IC50 of 0.16 µM.

On to `O=C1CCc2cc(Nc3cc(C(F)(F)F)cc(C(F)(F)F)c3)ccc2N1`, for which the IC50 in data set [3] is over 6.3 µM. Same read-out and setting: the figure for `O=C1CCc2cc(Nc3cccc(-c4ccccc4)c3)ccc2N1` is over 6.3 µM; for `O=C1CCc2cc(Nc3cccc(Oc4ccccc4)c3)ccc2N1` it is over 6.3 µM. Regarding `COc1cccc(Nc2ccc3c(c2)CCC(=O)N3)c1`, the IC50 in data set [3] is over 6.3 µM. With `O=C1CCc2cc(Nc3cccc(OC(F)(F)F)c3)ccc2N1`, the IC50 in data set [3] stood at 1.2 µM. Same read-out and setting: the figure for `O=C1CCc2cc(Nc3cccc(O)c3)ccc2N1` is over 6.3 µM. Turning to `O=C1CCc2cc(Nc3cccc([N+](=O)[O-])c3)ccc2N1`, the midpoint of inhibition in data set [3], the IC50, lay at 0.44 µM. The same measure, in the same setting: the result for `Nc1cccc(Nc2ccc3c(c2)CCC(=O)N3)c1` reads over 6.3 µM. Compound `COC(=O)c1cccc(Nc2ccc3c(c2)CCC(=O)N3)c1` registered an IC50 in data set [3] of over 6.3 µM.

As to `O=C1CCc2cc(Nc3cccc(C(=O)O)c3)ccc2N1`, the IC50 in data set [3] was over 6.3 µM. `O=C1CCc2cc(Nc3cc(C(F)(F)F)ccn3)ccc2N1`: the IC50 in data set [3] worked out at 0.068 µM; in the data set on A549, 2.5 µM; with HCT-116, 4.4 µM; in the data set on MCF7, 8 µM. Further, the solubility thermodynamic at 48 h in data set [1] stood at 3510 µg/mL (≈ 11400 µM); in data set [2] it was 6.12 µg/mL (≈ 19.9 µM). This compound also returned a Retention_time in data set [4] of 7 min. The compound `O=C1CCc2ccc(Nc3cccc(C(F)(F)F)c3)cc2N1` had an IC50 in data set [3] of over 6.3 µM. Still for that read-out and setting: the figure for `O=C1COc2ccc(Nc3cccc(C(F)(F)F)c3)cc2N1` is over 6.3 µM; for `O=c1ccc2ccc(Nc3cccc(C(F)(F)F)c3)cc2[nH]1` it is 4.6 µM. On the same count and under the same terms, the result for `O=C1CCc2c(cccc2Nc2cccc(C(F)(F)F)c2)N1` reads over 6.3 µM; that for `O=C1Cc2cc(Nc3cccc(C(F)(F)F)c3)ccc2N1`, 3.6 µM. The same measure, in the same setting: the result for `O=c1[nH]c2ccc(Nc3cccc(C(F)(F)F)c3)cc2o1` reads over 6.3 µM; that for `O=c1[nH]c2ccc(Nc3cccc(C(F)(F)F)c3)cc2s1`, 0.81 µM. In data set [3], `O=C1COc2cc(Nc3cccc(C(F)(F)F)c3)ccc2N1` yielded an IC50 of 0.29 µM. Take `O=C1CSc2cc(Nc3cccc(C(F)(F)F)c3)ccc2N1`: the IC50 came to 0.051 µM in data set [3], 4.1 µM with A549, 6.8 µM in the data set with HCT-116 and 6.5 µM with MCF7. Also, the solubility thermodynamic at 48 h in data set [1] was 1700 µg/mL (≈ 5240 µM); in data set [2] it was under 1 µg/mL. Also, the Retention_time in data set [4] was 28.2 min.

In turn, `CN1C(=O)CCc2cc(Nc3cccc(C(F)(F)F)c3)ccc21` returned an IC50 in data set [3] of over 6.3 µM. The same measure, in the same setting: the figure for `FC(F)(F)c1cccc(Nc2ccc3c(c2)CCC(=S)N3)c1` is 0.19 µM. In the case of `O=C1CCCc2cc(Nc3cccc(C(F)(F)F)c3)ccc2N1`, the IC50 in data set [3] amounted to 0.05 µM; in the data set with A549 it was 4.5 µM; in the data set on HCT-116, 5.7 µM; in the data set with MCF7, 3.9 µM. For the same compound, the solubility thermodynamic at 48 h is 7390 µg/mL (≈ 23100 µM) in data set [1] and under 1 µg/mL in data set [2]. In addition, the Retention_time in data set [4] stood at 27 min. Take `O=C1CCc2cc(Nc3cccc(C(F)(F)F)c3)cc(F)c2N1`: half-maximal inhibition in data set [3] (IC50) was put at 0.43 µM.

For the compound `O=C1CCc2cc(Nc3cccc(C(F)(F)F)c3)c(F)cc2N1`, inhibition in data set [3] was half-maximal at 0.92 µM (IC50). For the compound `O=C1CSc2cc(Nc3cc(C(F)(F)F)ccn3)ccc2N1`, the IC50 in data set [3] is 0.035 µM; with A549, 1.5 µM; in the data set with HCT-116 it was 2.6 µM; with MCF7 it was 2.8 µM. Moreover, the solubility thermodynamic at 48 h was 669 µg/mL (≈ 2060 µM) in data set [1] and 1.11 µg/mL (≈ 3.41 µM) in data set [2]. Further, in data set [4], the Retention_time was found to be 13.8 min. Consider `O=C1CCCc2cc(Nc3cc(C(F)(F)F)ccn3)ccc2N1`, for which the IC50 was 0.05 µM in data set [3], 5 µM in the data set on A549, 6.5 µM in the data set with HCT-116 and 9.1 µM in the data set on MCF7. The values for the solubility thermodynamic at 48 h in data set [1] and in data set [2] were 4820 µg/mL (≈ 15000 µM) and 8.07 µg/mL (≈ 25.1 µM), respectively. In addition, the Retention_time in data set [4] stood at 10.8 min.

For orientation: IC50 means the concentration needed to halve the response being measured.
